Measured values from article PMC4065498 (Chemical research in toxicology, 2010).

How the values were obtained:
recombinant human CES1 = target: T1, recombinant human CES1 (Homo sapiens, UniProt P23141); format: biochemical; conditions: 2AG substrate
T1 sequence (P23141 18-567): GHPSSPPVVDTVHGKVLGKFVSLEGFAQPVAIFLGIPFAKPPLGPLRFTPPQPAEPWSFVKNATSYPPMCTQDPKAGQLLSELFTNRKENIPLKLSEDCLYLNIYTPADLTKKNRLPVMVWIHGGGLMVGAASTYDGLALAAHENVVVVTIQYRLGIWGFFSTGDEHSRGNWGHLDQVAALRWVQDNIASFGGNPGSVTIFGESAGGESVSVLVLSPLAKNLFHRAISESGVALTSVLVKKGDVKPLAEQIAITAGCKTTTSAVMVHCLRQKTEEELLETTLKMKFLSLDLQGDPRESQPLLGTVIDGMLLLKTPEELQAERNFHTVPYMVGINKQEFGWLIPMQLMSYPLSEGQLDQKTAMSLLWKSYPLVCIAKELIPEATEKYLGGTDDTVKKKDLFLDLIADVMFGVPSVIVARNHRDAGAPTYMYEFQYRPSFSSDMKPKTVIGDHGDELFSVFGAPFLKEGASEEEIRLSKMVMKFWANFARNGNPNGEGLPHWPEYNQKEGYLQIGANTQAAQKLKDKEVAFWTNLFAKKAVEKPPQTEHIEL

THP1 foam cells = assay: Endogenous 2AG produced by cholesterol-loaded THP1 macrophages; format: cell-based, human; conditions: 24 h
[1] = test system: 31-32kDa enzyme in THP1 lysates; assay: Activity-based protein profiling with FP-biotin in THP1 lysate: 31-32kDa enzyme; format: biochemical, human
In short: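 THP1 monocyte lysate (1 mg/ml protein in 50 mM Tris-HCl, pH 7.4) was labelled with 2 μM FP-biotin for 1 h at room temperature. Irreversible inhibitors were preincubated for 30 min (37°C) before the probe. For the reversible inhibitor, lysate received inhibitor, then 0.2 μM FP-biotin for 7.5 min, short of full labelling. Reactions were stopped in reducing SDS loading buffer (95°C, 5 min), run on SDS-PAGE and blotted with avidin-HRP.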

recombinant human MAGL = target: T2, recombinant human MAGL (Homo sapiens, UniProt Q99685); format: biochemical; conditions: 2AG substrate
T2 sequence (Q99685 1-303): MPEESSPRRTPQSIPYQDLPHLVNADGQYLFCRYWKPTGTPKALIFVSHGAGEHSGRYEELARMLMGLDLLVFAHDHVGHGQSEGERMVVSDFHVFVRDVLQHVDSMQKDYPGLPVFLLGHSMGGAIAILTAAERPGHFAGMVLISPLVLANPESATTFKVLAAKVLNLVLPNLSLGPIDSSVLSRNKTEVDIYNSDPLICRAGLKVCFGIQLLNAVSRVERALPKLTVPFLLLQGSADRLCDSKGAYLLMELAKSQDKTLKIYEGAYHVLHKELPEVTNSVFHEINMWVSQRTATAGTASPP

THP1 macrophages = assay: PG-G and 2AG levels in LPS-primed THP1 macrophages stimulated with ionomycin; format: cell-based, human; conditions: oxon 1 μM, ionomycin 5 μM
[2] = test system: lipid glyceryl ester hydrolase activities of THP1 monocyte lysates

chlorpyrifos oxon [CPO]
inhibition of recombinant CES1 (in words) (recombinant human CES1): potently inhibit
amount of 2AG in culture medium relative to control group (THP1 foam cells; oxon 1 μM): 2.5 fold
amount of 2AG in culture medium relative to control group (THP1 foam cells; oxon 10 μM): 8.1 fold
concentration needed to reduce activity of the 31-32kDa enzyme toward FP-biotin [1]: > 10 µM
inhibition of recombinant MAGL (in words) (recombinant human MAGL): potently inhibit
PGF2α-G, PGE2-G, and 2AG levels compared to vehicle-treated cells following ionomycin stimulation (THP1 macrophages): significantly elevated
inhibition of PGE2-G hydrolysis activity in THP1 cell lysate ([2]; oxon 1 μM): near complete inhibition
inhibition of hydrolysis of exogenous 2AG in THP1 lysate ([2]; oxon 1 μM, 2AG 10 μM): 49%
inhibition of 2AG hydrolysis activity in THP1 lysate ([2]; oxon 10 μM): 72%
knock down of 2AG hydrolysis activity in THP1 monocyte lysate ([2]; oxon 500 μM): 94%
